# Assay results: ChEMBL document CHEMBL4020823, “Highly Selective, Potent, and Oral mTOR Inhibitor for Treatment of Cancer as Autophagy Inducer” (J Med Chem, 2018)
# Calls of active or inactive are those of the source. No cut-off for these calls is given here.
# Columns and labels:
# [1] = biological target: PI3-kinase p110-delta/p85-alpha (Homo sapiens) (UniProt P27986+O00329); test: Inhibition of full length recombinant human PI3K p110delta/p85alpha at 1 uM relative to control; type: protein-complex assay
# Outline: (§1)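 Eurofins KinaseProfiler panel with compound at a single 1 μM concentration. ATP at the Km of each kinase. Result is % inhibition, mean of two independent experiments.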
# SK-OV-3 = test: Growth inhibition of human SKOV3 cells after 72 hrs by CCK8 assay; type: functional, cell-based; settings: SK-OV-3, 72 h
# Outline: (§2)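 Cells were seeded at 2000–3000 per well and grown 24 h in serum-containing medium. They were then exposed to serially diluted compound for 72 h at 37 °C, 5% CO2. CCK8 reagent was added for 1–4 h and absorbance read at 450 nm. Inhibition = (AC − AS)/(AC − Ab) × 100%. IC50 is the average of at least three independent determinations.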
# [2] = MRT (0 to infinity) in Sprague-Dawley rat at 20 mg/kg, iv administered as single dose by HPLC analysis; type: ADME, organism-based; settings: in vivo
# Outline: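 Rats fasted overnight, then given a single 20 mg/kg dose either iv or po. Blood collected and centrifuged immediately to obtain plasma. Plasma drug levels measured by HPLC, and pharmacokinetic parameters derived from both routes.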
# Mus musculus [3] = test: Down regulation of AKT phosphorylation at Ser473 residues in human T47D cells xenografted in BALB/c nude mouse administered via oral gavage after 3 weeks by hematoxylin and eosine staining based light microscopic assay; type: functional, cell-based
# Outline: (§3)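 Tumours from the oral 3-week T-47D xenograft study were formalin-fixed, paraffin-embedded and cut into 5 μm sections. Sections were deparaffinized, rehydrated and incubated overnight at 4 °C with phospho-specific primary antibody at 1:100. Biotin secondary was applied for 1 h at room temperature, then ABC-peroxidase/DAB with hematoxylin counterstain. Sections were viewed by light microscopy.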
# [4] = biological target: Phosphatidylinositol 4,5-bisphosphate 3-kinase catalytic subunit gamma isoform (Homo sapiens) (UniProt P48736); test: Inhibition of full length recombinant human PI3K p120gamma at 1 uM relative to control; outline: as §1
# Chain of Phosphatidylinositol 4,5-bisphosphate 3-kinase catalytic subunit gamma isoform (Homo sapiens) (P48736 whole entry, looked up, canonical isoform): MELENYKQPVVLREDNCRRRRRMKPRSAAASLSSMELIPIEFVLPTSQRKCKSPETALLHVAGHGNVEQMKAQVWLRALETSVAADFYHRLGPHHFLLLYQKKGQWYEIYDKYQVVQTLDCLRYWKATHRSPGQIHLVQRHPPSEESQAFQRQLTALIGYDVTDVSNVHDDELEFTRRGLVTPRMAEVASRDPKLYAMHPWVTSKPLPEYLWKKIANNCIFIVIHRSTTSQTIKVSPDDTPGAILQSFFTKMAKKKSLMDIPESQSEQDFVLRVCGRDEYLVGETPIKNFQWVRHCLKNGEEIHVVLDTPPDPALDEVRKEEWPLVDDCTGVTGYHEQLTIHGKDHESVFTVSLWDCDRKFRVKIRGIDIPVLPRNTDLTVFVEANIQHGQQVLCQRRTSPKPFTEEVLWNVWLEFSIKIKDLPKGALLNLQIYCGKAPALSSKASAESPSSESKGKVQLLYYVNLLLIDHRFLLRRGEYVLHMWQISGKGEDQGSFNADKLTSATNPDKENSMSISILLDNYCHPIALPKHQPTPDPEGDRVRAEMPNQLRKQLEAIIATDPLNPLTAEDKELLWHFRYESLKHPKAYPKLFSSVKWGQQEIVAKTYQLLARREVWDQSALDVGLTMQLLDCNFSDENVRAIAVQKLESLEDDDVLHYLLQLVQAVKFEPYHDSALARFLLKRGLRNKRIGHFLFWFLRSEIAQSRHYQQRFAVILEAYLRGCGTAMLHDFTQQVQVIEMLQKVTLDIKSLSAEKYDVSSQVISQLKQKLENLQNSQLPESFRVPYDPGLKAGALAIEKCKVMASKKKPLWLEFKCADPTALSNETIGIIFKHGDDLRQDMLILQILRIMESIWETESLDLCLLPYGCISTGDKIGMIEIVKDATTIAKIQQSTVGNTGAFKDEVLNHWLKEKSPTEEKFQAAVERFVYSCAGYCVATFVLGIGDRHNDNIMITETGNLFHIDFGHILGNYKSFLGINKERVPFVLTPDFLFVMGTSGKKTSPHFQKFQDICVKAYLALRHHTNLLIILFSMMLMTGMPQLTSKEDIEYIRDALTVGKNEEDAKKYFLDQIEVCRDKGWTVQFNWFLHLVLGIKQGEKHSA
# Mus musculus [5] = test: Up regulation of LC3B levels in human T47D cells xenografted in BALB/c nude mouse administered via oral gavage after 3 weeks by hematoxylin and eosine staining based light microscopic assay; type: functional, cell-based
# Outline: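 Tumors taken from daily-dosed T-47D xenograft mice, formalin-fixed and paraffin-embedded, cut into 5 μm sections. Sections deparaffinized, rehydrated, and incubated overnight at 4 °C with anti-LC3B at 1:100. Then biotin-labeled secondary for 1 h at room temperature, ABC-peroxidase with DAB, hematoxylin counterstain. Read by light microscopy.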
# Homo sapiens [6] = organism: Homo sapiens; test: Inhibition of mTORC1 in human MDA-MB-231 cells assessed as reduction in S6 phosphorylation at Ser 240/244 residues at 0.25 to 0.5 uM by Western blot analysis; type: cell-based
# Outline: (§4)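 Cells treated with the indicated concentrations, then whole-cell lysates immunoblotted. mTORC1 activity read as S6 and 4E-BP1 phosphorylation; mTORC2 activity read as AKT Ser473 phosphorylation. Blocking in 5% skim milk, primary antibodies at 4 °C overnight, peroxidase-conjugated secondary, ECL detection.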
# Homo sapiens [7] = organism: Homo sapiens; test: Inhibition of mTORC1 in human MDA-MB-231 cells assessed as reduction in 4E-BP1 phosphorylation at Thr37/46 residues at 0.25 to 0.5 uM by Western blot analysis; type: cell-based; outline: as §4
# [8] = Half life in Sprague-Dawley rat at 20 mg/kg, po administered as single dose by HPLC analysis; type: ADME, organism-based; settings: in vivo
# Outline: (§5)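 Rats fasted overnight, then given one 20 mg/kg dose either iv or po. Blood was collected and centrifuged at once to obtain plasma. Plasma drug levels were measured by HPLC, and PK parameters were derived from the concentration-time data.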
# [9] = Protein binding in human plasma at 4 uM after 4 hrs by equilibrium dialysis method; type: ADME, cell-free; settings: read-out: PPB (converted)
# Outline: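 Plasma protein binding measured in rabbit and human plasma with compound at 4 μM over a 4 h period; result given as percent bound.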
# T47D = test: Induction of autophagy in human T47D cells assessed as increase in LC3-2 puncta level at 0.25 to 0.5 uM after 48 hrs by immunofluorescence staining based microscopic analysis; type: functional, cell-based
# Outline: (§6)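 Cells seeded on glass coverslips in complete 1640 or DMEM and incubated with inhibitors at different concentrations for 48 h. Fixed in 4% paraformaldehyde, permeabilized with 0.15% Triton X-100, blocked in 4% BSA/PBS for 1 h at room temperature. Anti-LC3B (1:200) overnight, then FITC-conjugated secondary, DAPI nuclear stain. LC3B-II puncta viewed by fluorescence microscopy.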
# [10] = Clearance in Sprague-Dawley rat at 20 mg/kg, iv administered as single dose by HPLC analysis; type: ADME, organism-based; settings: in vivo; outline: as §5
# Homo sapiens [11] = organism: Homo sapiens; test: Inhibition of mTORC1 in human SiHa cells assessed as reduction in 4E-BP1 phosphorylation at Thr37/46 residues at 0.25 to 0.5 uM by Western blot analysis; type: cell-based; outline: as §4
# Mus musculus [12] = test: Down regulation of 4E-BP1 phosphorylation at Ser65 residues in human T47D cells xenografted in BALB/c nude mouse administered via oral gavage after 3 weeks by hematoxylin and eosine staining based light microscopic assay; type: functional, cell-based; outline: as §3
# Homo sapiens [13] = organism: Homo sapiens; test: Inhibition of mTORC1 in human SiHa cells assessed as reduction in 4E-BP1 phosphorylation at Ser65 residues at 0.25 to 0.5 uM by Western blot analysis; type: cell-based; outline: as §4
# MCF7 = test: Growth inhibition of human MCF7 cells after 72 hrs by CCK8 assay; type: functional, cell-based; settings: MCF7, 72 h; outline: as §2
# [14] = biological target: PI3K p110 delta/p85 alpha (Mus musculus) (UniProt P26450+O35904); test: Inhibition of full length recombinant mouse PI3K p110delta/p85alpha at 1 uM relative to control; type: protein-complex assay; outline: as §1
# MDA-MB-231 [15] = test: Growth inhibition of human MDA-MB-231 cells after 72 hrs by CCK8 assay; type: functional, cell-based; settings: MDA-MB-231, 72 h; outline: as §2
# Homo sapiens [16] = organism: Homo sapiens; test: Inhibition of mTORC1 in human MCF7 cells assessed as reduction in 4E-BP1 phosphorylation at Thr37/46 residues at 0.25 to 0.5 uM by Western blot analysis; type: cell-based; outline: as §4
# [17] = test system: PI3-kinase p110-alpha/p85-alpha (Homo sapiens), P27986+P42336 [E542K]; test: Inhibition of full length recombinant human p85alpha/PI3K p110alpha E542K mutant at 1 uM relative to control; outline: as §1
# ATR/ATRIP (Homo sapiens) = ATR/ATRIP (Homo sapiens) (UniProt Q13535+Q8WXE1); test: Inhibition of full length recombinant human ATR /ATRIP at 1 uM relative to control; type: protein-complex assay; outline: as §1
# Chain of ATR/ATRIP (Homo sapiens) (Q13535 whole entry, looked up): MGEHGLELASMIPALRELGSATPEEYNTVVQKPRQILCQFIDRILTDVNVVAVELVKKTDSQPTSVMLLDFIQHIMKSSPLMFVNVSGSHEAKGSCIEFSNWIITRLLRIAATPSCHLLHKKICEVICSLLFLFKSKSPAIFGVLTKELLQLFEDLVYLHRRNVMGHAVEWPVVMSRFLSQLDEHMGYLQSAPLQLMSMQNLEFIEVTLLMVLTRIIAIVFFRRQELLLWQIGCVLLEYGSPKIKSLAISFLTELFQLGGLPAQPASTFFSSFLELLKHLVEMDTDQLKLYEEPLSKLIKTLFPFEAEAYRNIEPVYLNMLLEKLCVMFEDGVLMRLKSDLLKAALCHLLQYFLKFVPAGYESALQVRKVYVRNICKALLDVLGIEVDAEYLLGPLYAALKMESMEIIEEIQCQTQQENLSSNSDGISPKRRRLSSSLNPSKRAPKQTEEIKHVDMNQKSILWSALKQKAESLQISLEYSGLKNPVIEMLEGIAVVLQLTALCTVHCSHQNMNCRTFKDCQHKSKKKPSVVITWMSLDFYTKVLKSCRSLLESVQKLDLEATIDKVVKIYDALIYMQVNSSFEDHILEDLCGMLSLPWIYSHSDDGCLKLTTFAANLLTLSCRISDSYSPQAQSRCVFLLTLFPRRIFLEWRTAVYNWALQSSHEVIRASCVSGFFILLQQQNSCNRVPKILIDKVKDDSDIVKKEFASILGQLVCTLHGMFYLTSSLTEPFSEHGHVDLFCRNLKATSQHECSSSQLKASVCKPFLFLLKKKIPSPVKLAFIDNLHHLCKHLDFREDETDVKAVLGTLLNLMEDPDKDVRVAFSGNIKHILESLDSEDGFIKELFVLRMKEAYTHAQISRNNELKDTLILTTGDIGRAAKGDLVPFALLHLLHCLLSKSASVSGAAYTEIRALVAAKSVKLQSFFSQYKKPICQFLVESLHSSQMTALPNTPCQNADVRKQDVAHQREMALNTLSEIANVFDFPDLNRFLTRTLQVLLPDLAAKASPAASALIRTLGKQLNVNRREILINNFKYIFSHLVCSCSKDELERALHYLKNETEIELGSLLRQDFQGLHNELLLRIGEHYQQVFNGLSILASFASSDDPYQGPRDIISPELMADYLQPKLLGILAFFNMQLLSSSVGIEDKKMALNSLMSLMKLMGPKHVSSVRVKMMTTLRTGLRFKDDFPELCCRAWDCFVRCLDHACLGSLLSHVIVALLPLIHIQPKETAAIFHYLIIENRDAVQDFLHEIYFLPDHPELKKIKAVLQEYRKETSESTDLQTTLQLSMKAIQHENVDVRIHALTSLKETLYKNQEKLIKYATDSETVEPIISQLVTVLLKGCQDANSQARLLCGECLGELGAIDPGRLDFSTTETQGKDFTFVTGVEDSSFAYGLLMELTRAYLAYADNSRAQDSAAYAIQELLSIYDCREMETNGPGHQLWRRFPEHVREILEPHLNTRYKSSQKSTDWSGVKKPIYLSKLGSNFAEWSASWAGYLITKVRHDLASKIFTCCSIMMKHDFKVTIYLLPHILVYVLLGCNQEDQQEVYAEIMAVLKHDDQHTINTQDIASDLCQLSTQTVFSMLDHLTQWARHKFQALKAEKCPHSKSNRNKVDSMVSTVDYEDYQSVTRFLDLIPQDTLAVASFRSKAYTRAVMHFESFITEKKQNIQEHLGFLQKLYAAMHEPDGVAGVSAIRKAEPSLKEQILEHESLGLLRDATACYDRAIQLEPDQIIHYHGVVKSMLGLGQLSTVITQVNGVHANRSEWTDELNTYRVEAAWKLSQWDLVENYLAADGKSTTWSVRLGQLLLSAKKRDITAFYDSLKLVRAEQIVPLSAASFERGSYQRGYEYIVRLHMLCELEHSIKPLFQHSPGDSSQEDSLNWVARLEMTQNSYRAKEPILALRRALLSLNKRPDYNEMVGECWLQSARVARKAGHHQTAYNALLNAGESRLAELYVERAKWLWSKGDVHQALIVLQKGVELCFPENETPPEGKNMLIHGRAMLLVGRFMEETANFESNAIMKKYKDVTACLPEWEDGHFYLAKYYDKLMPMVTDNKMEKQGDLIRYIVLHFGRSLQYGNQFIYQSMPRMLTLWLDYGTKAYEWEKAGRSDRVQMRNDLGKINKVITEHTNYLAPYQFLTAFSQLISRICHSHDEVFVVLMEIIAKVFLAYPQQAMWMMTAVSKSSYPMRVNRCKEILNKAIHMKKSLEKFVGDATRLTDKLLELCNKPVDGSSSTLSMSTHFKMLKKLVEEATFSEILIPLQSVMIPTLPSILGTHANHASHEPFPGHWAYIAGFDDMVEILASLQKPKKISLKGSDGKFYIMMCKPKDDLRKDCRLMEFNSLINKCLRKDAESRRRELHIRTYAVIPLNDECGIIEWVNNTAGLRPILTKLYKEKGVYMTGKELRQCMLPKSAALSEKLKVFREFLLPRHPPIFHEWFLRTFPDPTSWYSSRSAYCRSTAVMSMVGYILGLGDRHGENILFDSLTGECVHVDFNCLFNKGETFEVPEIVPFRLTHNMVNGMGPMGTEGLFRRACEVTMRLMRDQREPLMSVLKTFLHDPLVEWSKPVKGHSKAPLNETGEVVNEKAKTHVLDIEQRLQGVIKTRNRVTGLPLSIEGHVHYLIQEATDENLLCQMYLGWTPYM
# Chain of ATR/ATRIP (Homo sapiens) (Q8WXE1 whole entry, looked up): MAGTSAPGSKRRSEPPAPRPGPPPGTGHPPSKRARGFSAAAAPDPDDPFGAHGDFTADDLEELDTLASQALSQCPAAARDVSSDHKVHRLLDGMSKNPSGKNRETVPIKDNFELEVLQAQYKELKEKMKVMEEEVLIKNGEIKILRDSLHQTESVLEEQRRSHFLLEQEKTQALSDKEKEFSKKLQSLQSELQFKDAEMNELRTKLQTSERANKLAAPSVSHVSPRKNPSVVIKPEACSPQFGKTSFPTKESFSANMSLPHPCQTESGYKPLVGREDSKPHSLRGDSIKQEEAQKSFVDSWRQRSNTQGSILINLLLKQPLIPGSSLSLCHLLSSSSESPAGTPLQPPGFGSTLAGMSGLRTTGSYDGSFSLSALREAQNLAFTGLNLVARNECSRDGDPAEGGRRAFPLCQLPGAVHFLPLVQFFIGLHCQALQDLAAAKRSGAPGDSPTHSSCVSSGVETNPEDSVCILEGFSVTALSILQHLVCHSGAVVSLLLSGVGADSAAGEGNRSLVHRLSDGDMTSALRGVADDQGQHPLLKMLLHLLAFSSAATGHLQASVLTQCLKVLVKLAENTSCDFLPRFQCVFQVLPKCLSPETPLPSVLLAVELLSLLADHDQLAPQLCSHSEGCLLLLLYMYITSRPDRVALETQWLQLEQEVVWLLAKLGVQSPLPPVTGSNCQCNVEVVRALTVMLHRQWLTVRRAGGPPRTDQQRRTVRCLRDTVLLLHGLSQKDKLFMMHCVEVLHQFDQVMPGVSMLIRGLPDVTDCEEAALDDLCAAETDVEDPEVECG
# HeLa = test: Growth inhibition of human HeLa cells after 72 hrs by CCK8 assay; type: functional, cell-based; outline: as §2
# MDA-MB-231 [18] = test: Induction of autophagy in human MDA-MB-231 cells assessed as increase in LC3-2 puncta level after 48 hrs by immunofluorescence staining based microscopic analysis; type: functional, cell-based; outline: as §6
# Homo sapiens [19] = organism: Homo sapiens; test: Inhibition of mTORC2 in human MCF7 cells assessed as reduction in AKT phosphorylation at Ser473 residues at 0.25 to 0.5 uM by Western blot analysis; type: cell-based; outline: as §4
# Mus musculus [20] = organism: Mus musculus; test: Inhibition of full length recombinant mouse PI3K p110alpha/p65alpha at 1 uM relative to control; outline: as §1
compound,measurement,setting,value
N#CCN1CCC(n2c(=O)cnc3cnc4ccc(-c5ccc(N)nc5)cc4c32)CC1,inhibition,[1],9%
same,IC50,SK-OV-3,1850 nM
same,MRT inf,[2],11.6 h
same,Activity,Mus musculus [3],Dose-dependent effect
same,inhibition,[4],4%
same,Activity,Mus musculus [5],Dose-dependent effect
same,inhibition,Homo sapiens [6],Active
same,inhibition,Homo sapiens [7],Active
same,half-life,[8],9.98 h
same,"fraction unbound at 4 h, 4 µM",[9],0.36
same,Activity,T47D,Active
same,clearance,[10],25.5 mL/min/kg
same,inhibition,Homo sapiens [11],Active
same,Activity,Mus musculus [12],Dose-dependent effect
same,inhibition,Homo sapiens [13],Active
same,IC50,MCF7,103 nM
same,inhibition,[14],4%
same,IC50,MDA-MB-231 [15],100 nM
same,inhibition,Homo sapiens [16],Active
same,inhibition,[17],11%
same,inhibition,ATR/ATRIP (Homo sapiens),24%
same,IC50,HeLa,441 nM
same,Activity,MDA-MB-231 [18],Dose-dependent effect
same,inhibition,Homo sapiens [19],Active
same,inhibition,Mus musculus [20],9%
